For five molecules, SC50, MIC and Activity results are on record in ChEMBL document CHEMBL1154215, “Constituents of the leaves of Magnolia ovata” (2009).

What is called MIC is the least concentration at which growth counts as inhibited. Read a high MIC as a need for much substance.

Common to all, as to assay type: functional
The test system of assay [1] is Radical scavenging activity. The assay is described as follows: Antioxidant activity assessed as DPPH radical scavenging activity. The method in brief: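 DPPH (250 μM in MeOH) added to methanolic compound solutions, seven serial […] dilutions giving a final range of 100 to 1.6 μg mL⁻¹. Quercetin and Trolox served as positive controls. Triplicate assays. SC₅₀ is the concentration (μg mL⁻¹) scavenging 50% of DPPH radicals, reported as mean (%RSD).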
For orientation: DPPH is a stable violet radical that fades when it is reduced.

For the next assay, the system named is Candida tropicalis. In words: Antimicrobial activity against Candida tropicalis ATCC 157 by broth microdilution method. An outline of the steps: (§1)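 Broth microdilution in 96-well plates; compounds tested from 10 to 1000 μg/mL. MIC is the lowest concentration giving complete inhibition of the strain. Positive controls were bacitracine (0.2 UI mL⁻¹) and ketoconazole (100.0 μg mL⁻¹). Negative control was DMSO–sterile water (5:95, v/v). Run in duplicate per microorganism and repeated three times.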

For assay [2], the system named is Staphylococcus epidermidis. In words: Antimicrobial activity against Staphylococcus epidermidis ATCC 12228 by broth microdilution method. An outline of the steps: as §1
A further assay relates to Pseudomonas aeruginosa. In words: Antimicrobial activity against Pseudomonas aeruginosa ATCC 15442 by broth microdilution method. An outline of the steps:
as §1

The subject of another assay is Nakaseomyces glabratus. In words: Antimicrobial activity against Candida glabrata ATCC 30070 by broth microdilution method. The method in brief:
as §1
In general terms: Broth dilution looks for growth in wells or tubes with falling amounts of substance.

In a further assay the test system is Staphylococcus aureus. In words: Antimicrobial activity against Staphylococcus aureus ATCC 14458 by broth microdilution method. The method in brief: as §1
For the next assay, the system named is Escherichia coli. In words: Antimicrobial activity against Escherichia coli ATCC 10799 by broth microdilution method. An outline of the steps:
as §1

Another assay concerns Candida dubliniensis. In words: Antimicrobial activity against Candida dubliniensis ATCC 778157 by broth microdilution method. The method in brief:
as §1

Activity calls are given as the source filed them. No cut-off for these calls is given here.

With `Cc1c(C)c2c(c(C)c1O)CCC(C)(C(=O)O)O2` (stereo unspecified), in assay [1], the SC50 was determined as 2.2 µg/mL.

Turning to `O=c1c(O)c(-c2ccc(O)c(O)c2)oc2cc(O)cc(O)c12`, the SC50 in assay [1] came to 13 µg/mL.

For `C[C@H]([C@H](C)Cc1ccc2c(c1)OCO2)[C@H](O)c1ccc2c(c1)OCO2` (relative stereo) [MAGNOVATIN A], the MIC (in the assay with Candida tropicalis; in assay [2]; against Pseudomonas aeruginosa; with Nakaseomyces glabratus; against Staphylococcus aureus; in the assay on Escherichia coli) was more than 100 µg/mL throughout. Besides, in the assay with Candida dubliniensis, the MIC was more than 100 µg/mL. Further, in assay [1], the outcome was inactive.

For `C/C=C/c1cc(OC)c2c(c1)[C@@H](C)[C@H](c1ccc(OC)c(OC)c1)O2` [ACUMINATIN], the MIC (with Candida tropicalis; in assay [2]; in the assay on Pseudomonas aeruginosa; in the assay on Nakaseomyces glabratus; in the assay on Staphylococcus aureus; in the assay on Escherichia coli) was more than 100 µg/mL in each case. In addition, the MIC in the assay on Candida dubliniensis is more than 100 µg/mL. Moreover, the outcome in assay [1] was inactive.

With `C/C=C/c1cc(OC)c2c(c1)[C@@H](C)[C@H](c1ccc(O)c(OC)c1)O2` [LICARINE A], the MIC (with Candida tropicalis; in assay [2]; against Pseudomonas aeruginosa; in the assay with Nakaseomyces glabratus; in the assay on Staphylococcus aureus; against Escherichia coli) was more than 100 µg/mL throughout. Further, the MIC against Candida dubliniensis is more than 100 µg/mL. The SC50 in assay [1] is 56.1 µg/mL.
